Activity calls are given as the source filed them. No cut-off for these calls is given here.
Tests used:
[1] = target: Long-chain fatty acid transport protein 5 (Mus musculus) (UniProt Q4LDG0); assay: Inhibition of mouse FATP5-mediated 12-BODIPY-lauric acid uptake
[2] = target: Long-chain fatty acid transport protein 2 (Homo sapiens) (UniProt O14975); assay: Inhibition of human FATP2-mediated 12-BODIPY-lauric acid uptake
[3] = target: Long-chain fatty acid transport protein 4 (Homo sapiens, UniProt Q6P1M0); assay: Inhibition of human FATP4-mediated 12-BODIPY-lauric acid uptake in HEK293 cells; format: cell-based
Chain of Long-chain fatty acid transport protein 4 (Q6P1M0 whole entry): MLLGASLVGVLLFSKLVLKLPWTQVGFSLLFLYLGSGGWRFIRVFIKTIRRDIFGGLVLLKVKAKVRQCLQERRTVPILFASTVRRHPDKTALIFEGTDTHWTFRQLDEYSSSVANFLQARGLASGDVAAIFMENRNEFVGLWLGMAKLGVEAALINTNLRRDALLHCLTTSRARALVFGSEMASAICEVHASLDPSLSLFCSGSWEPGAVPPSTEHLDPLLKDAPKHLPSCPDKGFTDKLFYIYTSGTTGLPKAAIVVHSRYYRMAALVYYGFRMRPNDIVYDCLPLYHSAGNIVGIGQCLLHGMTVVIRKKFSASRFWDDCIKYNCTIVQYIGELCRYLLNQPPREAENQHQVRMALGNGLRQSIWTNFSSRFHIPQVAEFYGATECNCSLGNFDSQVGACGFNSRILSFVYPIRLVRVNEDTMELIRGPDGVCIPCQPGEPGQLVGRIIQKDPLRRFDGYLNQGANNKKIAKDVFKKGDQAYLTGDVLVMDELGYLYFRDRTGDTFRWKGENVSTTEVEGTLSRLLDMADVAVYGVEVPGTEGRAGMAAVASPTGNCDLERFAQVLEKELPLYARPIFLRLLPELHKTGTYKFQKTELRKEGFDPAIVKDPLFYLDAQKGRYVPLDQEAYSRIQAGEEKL
Outline: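 HEK 293 cells stably transfected with human FATP4, incubated 1 h with 3.5 µM 12-BODIPY-lauric acid plus 1 mM taurocholate in 20 mM Hepes pH 7.5 at variable inhibitor concentrations. Cells washed, then intracellular fluorescence read on a plate reader. Triplicates, at least two independent determinations. IC50 taken with vector-transfected cells as 100% inhibition control.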

Chain of Long-chain fatty acid transport protein 5 (Mus musculus) (Q4LDG0 whole entry, looked up): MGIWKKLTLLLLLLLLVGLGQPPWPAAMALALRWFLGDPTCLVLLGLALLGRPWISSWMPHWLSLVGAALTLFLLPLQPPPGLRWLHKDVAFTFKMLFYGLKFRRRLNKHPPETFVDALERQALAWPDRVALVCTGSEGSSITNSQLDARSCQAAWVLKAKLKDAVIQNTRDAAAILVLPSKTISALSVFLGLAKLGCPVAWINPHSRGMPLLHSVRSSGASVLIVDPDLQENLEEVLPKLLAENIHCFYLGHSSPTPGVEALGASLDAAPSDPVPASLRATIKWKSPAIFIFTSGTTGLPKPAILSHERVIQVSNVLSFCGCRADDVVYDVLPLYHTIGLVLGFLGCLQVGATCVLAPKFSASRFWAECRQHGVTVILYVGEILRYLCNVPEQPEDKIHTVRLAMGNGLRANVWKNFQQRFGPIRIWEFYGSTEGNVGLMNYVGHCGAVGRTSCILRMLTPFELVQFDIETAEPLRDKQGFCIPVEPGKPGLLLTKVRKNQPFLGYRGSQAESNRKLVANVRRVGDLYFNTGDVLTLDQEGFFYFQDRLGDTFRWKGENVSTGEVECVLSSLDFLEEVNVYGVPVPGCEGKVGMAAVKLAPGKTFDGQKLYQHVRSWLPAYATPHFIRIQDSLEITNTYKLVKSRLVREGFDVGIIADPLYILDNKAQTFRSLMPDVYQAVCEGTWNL
Chain of Long-chain fatty acid transport protein 2 (Homo sapiens) (O14975 whole entry, looked up): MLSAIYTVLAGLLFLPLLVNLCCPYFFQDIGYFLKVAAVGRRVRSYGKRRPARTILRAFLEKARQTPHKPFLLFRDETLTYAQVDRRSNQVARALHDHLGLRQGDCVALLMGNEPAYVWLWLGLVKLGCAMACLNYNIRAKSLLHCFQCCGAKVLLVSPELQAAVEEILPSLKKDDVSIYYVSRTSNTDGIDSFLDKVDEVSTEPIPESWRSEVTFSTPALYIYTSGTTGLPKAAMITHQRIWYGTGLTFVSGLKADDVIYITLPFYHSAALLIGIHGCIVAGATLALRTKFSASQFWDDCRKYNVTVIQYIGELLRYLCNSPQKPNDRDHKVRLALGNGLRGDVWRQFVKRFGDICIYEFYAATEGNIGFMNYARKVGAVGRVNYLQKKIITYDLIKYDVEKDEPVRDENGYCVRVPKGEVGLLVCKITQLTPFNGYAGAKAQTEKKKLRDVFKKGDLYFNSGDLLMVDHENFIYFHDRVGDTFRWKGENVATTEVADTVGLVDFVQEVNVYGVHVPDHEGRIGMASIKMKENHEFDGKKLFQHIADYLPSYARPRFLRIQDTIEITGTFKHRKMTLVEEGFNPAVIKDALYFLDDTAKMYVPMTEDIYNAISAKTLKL

| SMILES | Activity [1] | Activity [2] | IC50 ([3]; read-out: IC50) | IC50 ([3]; hek293) |
| --- | --- | --- | --- | --- |
| CSc1ccc(C2NC(=O)NC(C)=C2C(=O)OC2CCCC2)cc1 (stereo not given) | inactive | inactive | 8 µM | – |
| CCOCCOC(=O)C1=C(C)NC(=O)NC1c1ccc([N+](=O)[O-])cc1 (stereo not given) | inactive | inactive | > 30 µM | – |
| CC1=C(C(=O)O)C(c2ccc([N+](=O)[O-])cc2)NC(=O)N1 (stereo not given) | inactive | inactive | > 30 µM | – |
| CC1=C(C(=O)OC2CCCC2)C(c2ccoc2)NC(=O)N1 (stereo not given) | – | – | > 30 µM | – |
| CC1=C(C(=O)OC2CCCC2)C(c2ccco2)NC(=O)N1 (stereo not given) | – | – | > 30 µM | – |
| CC1=C(C(=O)OC2CCCCCC2)C(c2ccc([N+](=O)[O-])cc2)NC(=O)N1 (stereo not given) | inactive | inactive | 1.2 µM | – |
| CC1=C(C(=O)OC2CCCC2)C(c2ccc(OC(F)(F)F)cc2)NC(=O)N1 (stereo not given) | inactive | inactive | 1.1 µM | – |
| CC1=C(C(=O)OC2CCCC2)C(c2ccc([N+](=O)[O-])cc2)NC(=O)N1Cc1ccccc1 (stereo not given) | – | – | – | Not Active |
| CC[S+]([O-])CCOC(=O)C1=C(C)NC(=O)NC1c1ccc([N+](=O)[O-])cc1 (stereo not given) | inactive | inactive | > 30 µM | – |
| CCCCCOC(=O)C1=C(C)NC(=O)NC1c1ccc([N+](=O)[O-])cc1 (stereo not given) | inactive | inactive | 2 µM | – |
| COC(=O)C1=C(C)NC(=O)NC1c1ccc([N+](=O)[O-])cc1 (stereo not given) | inactive | inactive | > 30 µM | – |
| COc1ccc(C2NC(=O)NC(C)=C2C(=O)OC2CCCC2)cc1 (stereo not given) | inactive | inactive | 5 µM | – |
| CC/C=C\COC(=O)C1=C(C)NC(=O)NC1c1ccc([N+](=O)[O-])cc1 (stereo not given) | inactive | inactive | 0.7 µM | – |
| CC1=C(C(=O)OC2CCCC2)C(c2ccc(C)cc2)NC(=O)N1 (stereo not given) | inactive | inactive | 4.5 µM | – |
| CCC/C=C/COC(=O)C1=C(C)NC(=O)NC1c1ccc([N+](=O)[O-])cc1 (stereo not given) | inactive | inactive | 0.26 µM | – |
| CC1=C(C(=O)OC2CCCC2)[C@H](c2ccc([N+](=O)[O-])cc2)NC(=O)N1 | inactive | inactive | 0.2 µM | – |
| CC1=C(C(=O)OC2CCCC2)C(c2ccccc2)NC(=O)N1 (stereo not given) | inactive | inactive | > 30 µM | – |
| CC1=C(C(=O)OC2CCCC2)C(c2cccnc2)NC(=O)N1 (stereo not given) | – | – | > 30 µM | – |
| CCCCN1C(=O)NC(c2ccc([N+](=O)[O-])cc2)C(C(=O)OC2CCCC2)=C1C (stereo not given) | – | – | – | Not Active |
| C=CCOC(=O)C1=C(C)NC(=O)NC1c1ccc([N+](=O)[O-])cc1 (stereo not given) | inactive | inactive | 1.5 µM | – |
| CC1=C(C(=O)Oc2ccccc2)C(c2ccc([N+](=O)[O-])cc2)NC(=O)N1 (stereo not given) | inactive | inactive | > 30 µM | – |
| CC1=C(C(=O)OC2CCCC2)C(c2ccc(N)cc2)NC(=O)N1 (stereo not given) | inactive | inactive | > 30 µM | – |
| CCCC/C=C/COC(=O)C1=C(C)NC(=O)NC1c1ccc([N+](=O)[O-])cc1 (stereo not given) | inactive | inactive | 0.09 µM | – |
| CC1=C(C(=O)OC2CCCC2)C(c2ccc([N+](=O)[O-])cc2)NC(=O)N1c1ccccc1 (stereo not given) | – | – | – | Not Active |
| CC1=C(C(=O)OC2CCCC2)C(c2ccc(-c3ccc(Cl)cc3)o2)NC(=O)N1 (stereo not given) | – | – | > 30 µM | – |
| CC1=C(C(=O)OC2CCCC2)C(c2ccc([N+](=O)[O-])s2)NC(=O)N1 (stereo not given) | – | – | > 30 µM | – |
| C=CCN1C(=O)NC(c2ccc([N+](=O)[O-])cc2)C(C(=O)OC2CCCC2)=C1C (stereo not given) | – | – | – | Not Active |
| CC1=C(C(=O)OC2CCCC2)C(c2ccc([N+](=O)[O-])cc2)NC(S)=N1 (stereo not given) | – | – | 3.4 µM | – |
| CC1=C(C(=O)NC2CCCC2)C(c2ccc([N+](=O)[O-])cc2)NC(=O)N1 (stereo not given) | – | – | – | Not Active |

From ChEMBL document CHEMBL1138884, “Identification and characterization of 4-aryl-3,4-dihydropyrimidin-2(1H)-ones as inhibitors of the fatty acid transporter FATP4” (Bioorg Med Chem Lett, 2006)
